One assay deals with Klebsiella pneumoniae. The experiment in a line: Minimum inhibitory concentration was evaluated in vitro against Klebsiella pneumoniae MGH2. The format is functional. The following applies: Klebsiella pneumoniae; read-out: MIC. A digest of the protocol: (§1)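 Standard microtitration broth assay against a panel of 10 Gram-positive and Gram-negative organisms. MIC read in µg/mL and averaged over multiple experiments.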

For the next assay, the system named is Pseudomonas aeruginosa. The assay can be described thus: Minimum inhibitory concentration was evaluated in vitro against Pseudomonas aeruginosa UI-18. The settings on record: Pseudomonas aeruginosa; read-out: MIC. The format is functional. A digest of the protocol: as §1
Assay [1] concerns Streptococcus pyogenes. The assay can be described thus: Compounds were evaluated in vivo for antibacterial activity for mouse protection against Streptococcus pyogenes C 203 after oral administration. The class given is functional. The settings on record: Streptococcus pyogenes, C 203, po; read-out: PD50.
Assay [2] relates to Staphylococcus aureus. The experiment in a line: Minimum inhibitory concentration was evaluated in vitro against Staphylococcus aureus H 228. The format is functional. The following applies: Staphylococcus aureus; read-out: MIC. A digest of the protocol:
as §1

Another assay deals with Streptococcus pneumoniae. The assay can be described thus: Minimum inhibitory concentration was evaluated in vitro against Streptococcus pneumoniae SV-1. The format is functional. The settings on record: Streptococcus pneumoniae; read-out: MIC. A digest of the protocol: as §1
A further assay is filed under the species Mus musculus. The assay can be described thus: Compounds were evaluated for phototoxicity no-effect dose in mouse. The format is functional. A digest of the protocol: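 Depilated female CD-1 mice, five per dose plus controls. Animals are dosed orally and then exposed daily to UV-A (320–400 nm) for 3 h, for up to 4 days or until a definite positive response. Redness or erythema relative to controls, read 24 h after irradiation, counts as positive. Reported as the highest dose with no effect (mg/kg).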

In a further assay the test system is Providencia rettgeri. The experiment in a line: Minimum inhibitory concentration was evaluated in vitro against Providencia rettgeri M1771. The class given is functional. The settings on record: Providencia rettgeri; read-out: MIC. A digest of the protocol:
as §1

Assay [3] concerns Escherichia coli. The experiment in a line: Antibacterial activity in vitro against Escherichia coli Vogel. The format is functional. The following applies: Escherichia coli; read-out: MIC. A digest of the protocol:
as §1

For assay [4], the system named is Escherichia coli. The experiment in a line: Antibacterial activity against Escherichia coli Vogel after oral administration in mouse. The format is functional. The settings on record: Escherichia coli, po; read-out: PD50.
Assay [5] relates to Staphylococcus aureus. The assay can be described thus: Minimum inhibitory concentration was evaluated in vitro against Staphylococcus aureus UC 76. The format is functional. The following applies: Staphylococcus aureus; read-out: MIC. A digest of the protocol:
as §1

A short description of assay [6]: Clonogenic cytotoxicity against hamster V-79 cells. The class given is functional, Cricetulus griseus, V79. A digest of the protocol: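 Chinese hamster V-79 cells grown overnight, then drug-treated for 3 h at 37 °C. Medium is replaced with fresh medium and cells are incubated 5 days to allow colony formation. IC50 (µg/mL) is the concentration inhibiting colony formation by 50% relative to control.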

For a further assay, the system named is Enterococcus faecalis. The assay can be described thus: Minimum inhibitory concentration was evaluated in vitro against Enterococcus faecalis MGH-2. The format is functional. The settings on record: Enterococcus faecalis; read-out: MIC. A digest of the protocol: as §1
The test system of a further assay is Enterobacter cloacae. The experiment in a line: Minimum inhibitory concentration in vitro against Enterobacter cloacae MA 2646. The class given is functional. The settings on record: Enterobacter cloacae; read-out: MIC.
In assay [7] the test system is Streptococcus pyogenes. The experiment in a line: Antibacterial activity measured as mouse protection against Streptococcus pyogenes C 203 after subcutaneous administration. The format is functional. The following applies: Streptococcus pyogenes, C 203, sc; read-out: PD50.
For assay [8], the system named is Escherichia coli. The assay can be described thus: Antibacterial activity against Escherichia coli Vogel after subcutaneous administration in mouse. The following applies: Escherichia coli, sc; read-out: PD50. The class given is functional.
In assay [9] the test system is Streptococcus pyogenes. The assay can be described thus: Minimum inhibitory concentration was evaluated in vitro against Streptococcus pyogenes C 203. The format is functional. The settings on record: Streptococcus pyogenes; read-out: MIC. A digest of the protocol:
as §1

Another assay addresses DNA gyrase (Escherichia coli, UniProt P0AES4+P0AES6). The assay can be described thus: Inhibition against DNA gyrase. The format is protein-complex assay.

Values after ≈ are worked out from the molar mass of the structure shown.

For the compound `CNC(C)C1CCN(c2nc3c(cc2F)c(=O)c(C(=O)O)cn3-c2ccc(F)cc2F)C1` (racemic), the MIC in the assay with Klebsiella pneumoniae was determined as 0.8 µg/mL (≈ 1.79 µM); with Pseudomonas aeruginosa, 3.1 µg/mL (≈ 6.94 µM); with Staphylococcus aureus [2], 0.1 µg/mL (≈ 0.224 µM); in the assay on Streptococcus pneumoniae, 0.025 µg/mL (≈ 0.056 µM); in the assay with Providencia rettgeri it was 1.6 µg/mL (≈ 3.58 µM); with Escherichia coli [3], 0.4 µg/mL (≈ 0.896 µM). Also, the MIC with Staphylococcus aureus [5] came to 0.025 µg/mL (≈ 0.056 µM); in the assay with Enterococcus faecalis, 0.2 µg/mL (≈ 0.448 µM); with Enterobacter cloacae, 0.8 µg/mL (≈ 1.79 µM); in the assay with Streptococcus pyogenes [9], 0.05 µg/mL (≈ 0.112 µM). The ED50 in the assay on Streptococcus pyogenes [1] worked out at 4 mg/kg; in the assay on Escherichia coli [4], 6 mg/kg; in the assay with Streptococcus pyogenes [7], 1 mg/kg; with Escherichia coli [8] it was 2 mg/kg. Besides, the Dose in the assay filed under Mus musculus was above 100 mg/kg. The compound further returned a Cytotoxicity in [6] of 310 µg/mL.

As for `COc1c(N2CCC(N)C2)c(F)cc2c(=O)c(C(=O)O)cn(C3CC3)c12` (stereo not given), the MIC in the assay on Klebsiella pneumoniae was found to be 0.05 µg/mL (≈ 0.138 µM); in the assay with Pseudomonas aeruginosa it was 0.2 µg/mL (≈ 0.553 µM); in the assay on Staphylococcus aureus [2] it was 0.05 µg/mL (≈ 0.138 µM); in the assay on Streptococcus pneumoniae it was 0.025 µg/mL (≈ 0.0692 µM); with Providencia rettgeri it was 0.1 µg/mL (≈ 0.277 µM); with Escherichia coli [3] it was 0.025 µg/mL (≈ 0.0692 µM). In addition, the MIC in the assay on Staphylococcus aureus [5] is 0.013 µg/mL (≈ 0.036 µM); in the assay on Enterococcus faecalis, 0.05 µg/mL (≈ 0.138 µM); with Enterobacter cloacae, 0.025 µg/mL (≈ 0.0692 µM); in the assay with Streptococcus pyogenes [9] it was 0.025 µg/mL (≈ 0.0692 µM). The ED50 came to 10 mg/kg in the assay with Streptococcus pyogenes [1], 3 mg/kg with Escherichia coli [4], 3 mg/kg in the assay with Streptococcus pyogenes [7] and 0.4 mg/kg in the assay on Escherichia coli [8]. The Dose in the assay filed under Mus musculus is above 100 mg/kg. In assay [6], this compound showed a Cytotoxicity of 45 µg/mL.

In the case of `CC1(CN)CCN(c2cc3c(cc2F)c(=O)c(C(=O)O)cn3C2CC2)C1` (stereo not given), the ED50 with Streptococcus pyogenes [1] amounted to 31 mg/kg; with Escherichia coli [4], 43 mg/kg; in the assay with Streptococcus pyogenes [7], 3 mg/kg; in the assay with Escherichia coli [8] it was 3 mg/kg. For the same compound, the MIC was 0.1 µg/mL (≈ 0.278 µM) in the assay on Staphylococcus aureus [2], 0.8 µg/mL (≈ 2.23 µM) in the assay on Providencia rettgeri and 0.013 µg/mL (≈ 0.0362 µM) with Staphylococcus aureus [5]. On DNA gyrase, this compound showed an IC50 of 2780 nM.

Turning to `NC1CCN(c2cc3c(cc2F)c(=O)c(C(=O)O)cn3C2CC2)C1` (stereo not given), the MIC in the assay on Klebsiella pneumoniae was 0.05 µg/mL (≈ 0.151 µM); with Staphylococcus aureus [2] it was 0.2 µg/mL (≈ 0.604 µM); in the assay with Staphylococcus aureus [5], 0.025 µg/mL (≈ 0.0754 µM); with Enterococcus faecalis, 0.1 µg/mL (≈ 0.302 µM); in the assay on Enterobacter cloacae, 0.025 µg/mL (≈ 0.0754 µM); in the assay on Streptococcus pyogenes [9] it was 0.1 µg/mL (≈ 0.302 µM). Further, in the assay on Escherichia coli [4], the ED50 came to 3 mg/kg. The same compound gave an IC50 against DNA gyrase of 754 nM.

`C[C@@H](N)[C@@H]1CCN(c2nc3c(cc2F)c(=O)c(C(=O)O)cn3C2CC2)C1`: the MIC came to 0.1 µg/mL (≈ 0.277 µM) in the assay on Klebsiella pneumoniae; 0.8 µg/mL (≈ 2.22 µM) in the assay on Pseudomonas aeruginosa; 0.05 µg/mL (≈ 0.139 µM) in the assay with Staphylococcus aureus [2]; 0.006 µg/mL (≈ 0.0166 µM) in the assay with Streptococcus pneumoniae; 0.4 µg/mL (≈ 1.11 µM) in the assay with Providencia rettgeri; 0.05 µg/mL (≈ 0.139 µM) with Escherichia coli [3]. Besides, the minimal inhibitory concentration (MIC) in the assay with Staphylococcus aureus [5] came to 0.006 µg/mL (≈ 0.0166 µM); in the assay on Enterococcus faecalis, 0.05 µg/mL (≈ 0.139 µM); in the assay with Enterobacter cloacae it was 0.05 µg/mL (≈ 0.139 µM); in the assay on Streptococcus pyogenes [9], 0.013 µg/mL (≈ 0.0361 µM). Besides, the results for the ED50 in the assay with Streptococcus pyogenes [1] and in the assay with Streptococcus pyogenes [7] were 14 mg/kg and 2 mg/kg, respectively. This compound showed an IC50 at DNA gyrase of 2080 nM.

Regarding `C[C@@H](N)[C@H]1CCN(c2c(F)c(N)c3c(=O)c(C(=O)O)cn(C4CC4)c3c2F)C1` (racemic), the MIC was determined as 0.013 µg/mL (≈ 0.0331 µM) with Klebsiella pneumoniae; 0.4 µg/mL (≈ 1.02 µM) with Pseudomonas aeruginosa; 0.003 µg/mL (≈ 0.00765 µM) with Staphylococcus aureus [2]; 0.003 µg/mL (≈ 0.00765 µM) in the assay with Streptococcus pneumoniae; 0.025 µg/mL (≈ 0.0637 µM) with Providencia rettgeri; 0.013 µg/mL (≈ 0.0331 µM) in the assay on Escherichia coli [3]. The MIC came to 0.003 µg/mL (≈ 0.00765 µM) with Staphylococcus aureus [5], 0.003 µg/mL (≈ 0.00765 µM) in the assay on Enterococcus faecalis, 0.013 µg/mL (≈ 0.0331 µM) with Enterobacter cloacae and 0.003 µg/mL (≈ 0.00765 µM) in the assay with Streptococcus pyogenes [9]. Moreover, the ED50 came to 0.6 mg/kg with Streptococcus pyogenes [1], 2 mg/kg in the assay on Escherichia coli [4], 0.1 mg/kg with Streptococcus pyogenes [7] and 0.3 mg/kg in the assay with Escherichia coli [8]. Also, the Dose in the assay filed under Mus musculus was below 30 mg/kg. The Cytotoxicity in [6] is below 7.8 µg/mL.

Regarding `C[C@H](N)[C@H]1CCN(c2nc3c(cc2F)c(=O)c(C(=O)O)cn3C2CC2)C1`, the MIC was determined as 0.2 µg/mL (≈ 0.555 µM) with Klebsiella pneumoniae; 1.6 µg/mL (≈ 4.44 µM) with Pseudomonas aeruginosa; 0.2 µg/mL (≈ 0.555 µM) with Staphylococcus aureus [2]; 0.05 µg/mL (≈ 0.139 µM) in the assay on Streptococcus pneumoniae; 0.4 µg/mL (≈ 1.11 µM) in the assay with Providencia rettgeri; 0.05 µg/mL (≈ 0.139 µM) with Escherichia coli [3]. The MIC turned out to be 0.025 µg/mL (≈ 0.0694 µM) in the assay with Staphylococcus aureus [5], 0.1 µg/mL (≈ 0.277 µM) with Enterococcus faecalis, 0.05 µg/mL (≈ 0.139 µM) in the assay on Enterobacter cloacae and 0.05 µg/mL (≈ 0.139 µM) in the assay on Streptococcus pyogenes [9]. Further, the ED50 came to 28 mg/kg in the assay on Streptococcus pyogenes [1] and 10 mg/kg in the assay with Streptococcus pyogenes [7]. This compound gave an IC50 against DNA gyrase of 6940 nM.

A word on the MIC: it is the smallest concentration in the dilution series that meets the test's criterion for growth inhibition. As a reminder, the IC50 is the concentration needed to halve the response being measured. A low value points to higher potency.

The values are drawn from ChEMBL document CHEMBL1126988, “Quinolone antibacterials containing the new 7-[3-(1-aminoethyl)-1- pyrrolidinyl] side chain: the effects of the 1-aminoethyl moiety and its stereochemical configurations on potency and in vivo efficacy” (J Med Chem, 1993).
